Experimental data from ChEMBL document CHEMBL1765053, “Synthetic mimics of antimicrobial peptides from triaryl scaffolds” (J Med Chem, 2011).
≈ marks a conversion by molar mass, not a printed value.

Experiments:
[1] = Toxicity in human RBC assessed as hemolysis after 1 hr; type: cell-based, Erythrocyte; details: human red blood cells (RBC)
Summary of the method: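 RBCs spun down from human whole blood and diluted in TBS to a 0.22% stock suspension. Serial 1:2 dilutions of compound in water added, highest final 1000 μg/mL. Shaken 1 h at 37 °C, then centrifuged 3000 rpm for 5 min. Supernatant diluted into water and released hemoglobin quantified. HC50 is the lowest concentration lysing 50% of RBCs.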

Klebsiella pneumoniae = experiment: Antibacterial activity against Klebsiella pneumoniae ATCC 13883 after 18 hrs by microbroth dilution method; type: functional; details: ATCC 13883, 18 h
Summary of the method: (§1)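 Hancock modification of CLSI broth microdilution, adjusted to limit compound adsorption to surfaces and precipitation. Bacteria grown overnight in Mueller-Hinton broth at 37 °C. Compounds tested as di-TFA salts or diamine, from DMSO/Hancock solution (0.01% acetic acid, 0.2% BSA) 2-fold stocks diluted 10-fold into culture. Final 100 to 0.05 μg/mL, duplicate. Growth read as OD600 after 18 h at 37 °C. MIC taken as >90% growth inhibition.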

Escherichia coli = experiment: Antibacterial activity against Escherichia coli ATCC 25922 after 18 hrs by microbroth dilution method; type: functional; details: ATCC 25922, 18 h; summary of the method: as §1
Staphylococcus aureus = experiment: Antibacterial activity against Staphylococcus aureus ATCC 27660 after 18 hrs by microbroth dilution method; type: functional; details: ATCC 27660, 18 h; summary of the method: as §1

For `CC(C)(C)c1ccc(NC(=O)CCN)c(-c2ccc(-c3cc(C(C)(C)C)ccc3NC(=O)CCN)nc2)c1.O=C(O)C(F)(F)F.O=C(O)C(F)(F)F`, which HC50 at 1 h [1] is on record?
Its HC50 at 1 h is 39 µg/mL.

What about the MIC (Klebsiella pneumoniae) of the same compound?
The MIC was 25 µg/mL.

What about the MIC (Escherichia coli) of the same compound?
Its MIC is 12.5 µg/mL.

And the MIC (Staphylococcus aureus)?
Its MIC is 12.5 µg/mL.

With `CC(C)(C)c1ccc(NC(=O)CCCCNC(=N)N)c(-c2ccc(-c3cc(C(C)(C)C)ccc3NC(=O)CCCCNC(=N)N)cc2)c1.O=C(O)C(F)(F)F.O=C(O)C(F)(F)F` as the compound, how does the HC50 at 1 h [1] read?
The HC50 at 1 h was 12.8 µg/mL.

And the MIC (Klebsiella pneumoniae)?
The MIC was 12.5 µg/mL.

And the MIC (Escherichia coli)?
The MIC was 6.25 µg/mL.

What about the MIC (Staphylococcus aureus) of the same compound?
Its MIC is 0.78 µg/mL.

For `NCCC(=O)Nc1ccc(C(F)(F)F)cc1-c1ccc(-c2cc(C(F)(F)F)ccc2NC(=O)CCN)nn1.O=C(O)C(F)(F)F.O=C(O)C(F)(F)F`, which HC50 at 1 h [1] is on record?
The HC50 at 1 h was 191 µg/mL.

And the MIC (Klebsiella pneumoniae)?
Its MIC is 50 µg/mL.

What about the MIC (Escherichia coli) of the same compound?
Its MIC is 50 µg/mL.

And the MIC (Staphylococcus aureus)?
The MIC was 25 µg/mL.

With `NCCC(=O)Nc1ccccc1-c1ccc(-c2ccccc2NC(=O)CCN)nn1.O=C(O)C(F)(F)F.O=C(O)C(F)(F)F` as the compound, how does the HC50 at 1 h [1] read?
The HC50 at 1 h was over 1000 µg/mL.

What about the MIC (Klebsiella pneumoniae) of the same compound?
The MIC was over 50 µg/mL.

And the MIC (Escherichia coli)?
Its MIC is 50 µg/mL.

What about the MIC (Staphylococcus aureus) of the same compound?
The MIC was 50 µg/mL.

For `CC(C)(C)c1ccc(NC(=O)CCN)c(-c2ccc(-c3cc(C(C)(C)C)ccc3NC(=O)CCN)cc2)c1.O=C(O)C(F)(F)F.O=C(O)C(F)(F)F`, which HC50 at 1 h [1] is on record?
Its HC50 at 1 h is 6.46 µg/mL.

And the MIC (Klebsiella pneumoniae)?
The MIC was 12.5 µg/mL.

And the MIC (Escherichia coli)?
Its MIC is 6.25 µg/mL.

What about the MIC (Staphylococcus aureus) of the same compound?
The MIC was 3.13 µg/mL.

Which HC50 at 1 h [1] does the source give for `CC(C)(C)c1ccc(NC(=O)CCCCN)c(-c2ccc(-c3cc(C(C)(C)C)ccc3NC(=O)CCCCN)cc2)c1.O=C(O)C(F)(F)F.O=C(O)C(F)(F)F` here?
Its HC50 at 1 h is 34.5 µg/mL.

What about the MIC (Klebsiella pneumoniae) of the same compound?
Its MIC is 12.5 µg/mL.

And the MIC (Escherichia coli)?
The MIC was 6.25 µg/mL.

What about the MIC (Staphylococcus aureus) of the same compound?
Its MIC is 3.13 µg/mL.

Which results are given for `CC(C)(C)c1ccc(NC(=O)CCCCN)c(-c2ccc(-c3cc(C(C)(C)C)ccc3NC(=O)CCCCN)nn2)c1`?
MIC (Klebsiella pneumoniae): 25 µg/mL (≈ 43.6 µM); MIC (Escherichia coli): 25 µg/mL (≈ 43.6 µM); MIC (Staphylococcus aureus): 12.5 µg/mL (≈ 21.8 µM)

With `NCCC(=O)Nc1ccc(C(F)(F)F)cc1-c1ccc(-c2cc(C(F)(F)F)ccc2NC(=O)CCN)cc1.O=C(O)C(F)(F)F.O=C(O)C(F)(F)F` as the compound, how does the HC50 at 1 h [1] read?
The HC50 at 1 h was 36.5 µg/mL.

And the MIC (Klebsiella pneumoniae)?
Its MIC is 25 µg/mL.

And the MIC (Escherichia coli)?
Its MIC is 12.5 µg/mL.

What about the MIC (Staphylococcus aureus) of the same compound?
Its MIC is 3.13 µg/mL.

Which results are given for `CC(C)(C)c1ccc(NC(=O)CCN)c(-c2ccc(-c3cc(C(C)(C)C)ccc3NC(=O)CCN)nn2)c1.O=C(O)C(F)(F)F.O=C(O)C(F)(F)F`?
HC50 at 1 h [1]: 82.5 µg/mL; MIC (Klebsiella pneumoniae): 100 µg/mL; MIC (Escherichia coli): 50 µg/mL; MIC (Staphylococcus aureus): 12.5 µg/mL

For “H-GIGKFLKKAKKFGKAFVKILKK-NH2 [PEXIGANAN]”, which HC50 at 1 h [1] is on record?
Its HC50 at 1 h is 120 µg/mL.

What about the MIC (Escherichia coli) of the same compound?
The MIC was 16 µg/mL.

And the MIC (Staphylococcus aureus)?
Its MIC is 8 µg/mL.

For `NCCC(=O)Nc1ccc(C(F)(F)F)cc1-c1ccc(-c2cc(C(F)(F)F)ccc2NC(=O)CCN)nc1.O=C(O)C(F)(F)F.O=C(O)C(F)(F)F`, which HC50 at 1 h [1] is on record?
The HC50 at 1 h was 356 µg/mL.

And the MIC (Klebsiella pneumoniae)?
The MIC was over 100 µg/mL.

What about the MIC (Escherichia coli) of the same compound?
Its MIC is 50 µg/mL.

What about the MIC (Staphylococcus aureus) of the same compound?
Its MIC is 25 µg/mL.
